Measurements: ChEMBL document CHEMBL4390663, “Cationic biaryl 1,2,3-triazolyl peptidomimetic amphiphiles: synthesis, antibacterial evaluation and preliminary mechanism of action studies” (Eur J Med Chem, 2019)

Columns and labels:
[1] = tested on: Enterococcus faecalis; test: Antibacterial activity against Enterococcus faecalis ATCC 29212 incubated for 24 hrs by CLSI method; format: functional; settings: ATCC 29212, 24 h
[2] = tested on: Staphylococcus aureus; test: Antimicrobial activity against Staphylococcus aureus ATCC 43300 incubated for 18 hrs by CLSI method; format: functional; settings: ATCC 43300, 18 h
[3] = tested on: Acinetobacter baumannii; test: Antimicrobial activity against Acinetobacter baumannii ATCC 19606 incubated for 18 hrs by CLSI method; format: functional; settings: ATCC 19606 = CIP 70.34 = JCM 6841, 18 h
Method in brief: (§1)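 Screen run by CO-ADD: mid-log cultures in cation-adjusted MHB, 5 × 10^5 CFU/mL, compounds at up to 32 μg/mL in 1:2 serial dilutions (8 steps), final DMSO ≤0.5%, duplicate. 37 °C for 18 h without shaking; OD600 read against media-only and untreated-bacteria references. MIC = lowest concentration giving ≥80% inhibition; colistin standard.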

[4] = tested on: Staphylococcus aureus; test: Antimicrobial activity against methicillin-resistant Staphylococcus aureus ATCC 43300 incubated for 18 hrs by CLSI method; format: functional; settings: ATCC 43300, 18 h
[5] = tested on: Staphylococcus aureus; test: Antibacterial activity against methicillin-resistant Staphylococcus aureus NCTC 10442 incubated for 24 hrs by CLSI method; format: functional; settings: NCTC 10442, 24 h
Method in brief: (§2)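 Broth microdilution per CLSI aerobic guidance in Mueller Hinton broth, ambient air, 35 °C for 24 h. DMSO stocks were diluted in water, then serially diluted with double-strength broth inoculum added, for final 0.25–128 μg/mL. […] MIC was read visually as the lowest concentration inhibiting growth; the modal value of triplicates was recorded.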

[6] = tested on: Clostridioides difficile; test: Antibacterial activity against Clostridium difficile NSW132 RT027 incubated for 48 hrs by CLSI method; format: functional; settings: NSW132 RT027, 48 h
Method in brief: (§3)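 Broth microdilution per CLSI anaerobe method in pre-reduced (2-4 h) Brucella broth with haemin and vitamin K, 35 °C anaerobically for 48 h. Compounds from 5 mg/mL DMSO stocks, twofold dilutions in water mixed with double-strength broth; final 0.25–128 μg/mL. […] Triplicate; modal MIC read visually as lowest concentration inhibiting growth.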

[7] = tested on: Pseudomonas aeruginosa; test: Antimicrobial activity against Pseudomonas aeruginosa ATCC 27853 incubated for 18 hrs by CLSI method; format: functional; settings: ATCC 27853, 18 h; method in brief: as §1
[8] = tested on: Escherichia coli; test: Induction of plasma membrane permeabilization in Escherichia coli NCTC 10418 at 32 ug/ml measured for 30 mins by propidium iodide staining based fluorescence assay relative to control; format: functional
Method in brief: (§4)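 Mid-log cells (1.5 McFarland) with 4 µM propidium iodide, dark, room temperature: S. aureus in PBS 30 min; E. coli in 5 mM HEPES/20 mM glucose pH 7.2 for 60 min, then 100 mM KCl and 0.5 mM EDTA. Fluorescence (ex 544/em 615 nm) read ~8 min baseline, then ~30 min after compound at 32 µg/mL final.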

[9] = tested on: Streptococcus pneumoniae; test: Antibacterial activity against Streptococcus pneumoniae ATCC 49619 incubated for 24 hrs by CLSI method; format: functional; settings: ATCC 49619, 24 h
Method in brief: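 CLSI broth microdilution in MHB with 2.5% lysed horse blood, 5% CO2, 35 °C, 24 h. Compounds from 5 mg/mL DMSO stocks diluted in water plus double-strength broth; final 0.25–128 μg/mL. […] Triplicate; modal MIC read visually as lowest growth-inhibiting concentration.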

[10] = tested on: Staphylococcus aureus; test: Antimicrobial activity against glycopeptide intermediate susceptible/methicillin-resistant Staphylococcus aureus NRS1 incubated for 18 hrs by CLSI method; format: functional; settings: NRS1, 18 h
[11] = tested on: Staphylococcus aureus; test: Induction of cytoplasmic membrane depolarization in Staphylococcus aureus ATCC 29213 at 32 ug/ml incubated for 30 mins by diSC35 staining based fluorescence assay relative to control; format: functional
Method in brief: (§5)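 Mid-log cells (1.5 McFarland) loaded with 4 µM diSC3(5) in the dark at room temperature: S. aureus in PBS 30 min; E. coli in 5 mM HEPES/20 mM glucose pH 7.2 for 60 min, then 100 mM KCl and 0.5 mM EDTA. Baseline fluorescence (ex 620/em 670 nm) ~8 min, then compound added (final 32 µg/mL S. aureus, 64 µg/mL E. coli), tracked ~30 min.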

[12] = tested on: Escherichia coli; test: Antibacterial activity against Escherichia coli ATCC 25922 incubated for 18 hrs by CLSI method; format: functional; settings: ATCC 25922, 18 h; method in brief: as §1
[13] = tested on: Escherichia coli; test: Bactericidal activity against exponential phase of Escherichia coli NCTC 10418 assessed as reduction in bacterial count at 64 ug/ml measured at <= 120 mins by time-kill kinetics assay relative to control; format: functional
[14] = Haemolytic activity in sheep erythrocytes at 50 ug/ml incubated for 2 hrs under shaking condition relative to control; format: ADME, cell-based, Ovis aries, Erythrocyte; settings: read-out: Activity
Method in brief: (§6)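 Compounds in PBS mixed with washed sheep erythrocytes (2% final) at 5 or 50 μg/mL, rocked 2 h at 37 °C, centrifuged; supernatant absorbance at 540 nm. PBS-only value subtracted, then expressed relative to water lysis (100%). Triplicate, means reported.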

[15] = tested on: Clostridioides difficile; test: Antibacterial activity against Clostridium difficile ATCC 700057 incubated for 48 hrs by CLSI method; format: functional; settings: ATCC 700057, 48 h; method in brief: as §3
[16] = tested on: Staphylococcus aureus; test: Bactericidal activity against exponential phase of Staphylococcus aureus ATCC 29213 assessed as reduction in bacterial count at 64 ug/ml measured at 2 hrs by time-kill kinetics assay; format: functional
[17] = tested on: Staphylococcus aureus; test: Antimicrobial activity against vancomycin resistant Staphylococcus aureus NARSA VRS10 incubated for 18 hrs by CLSI method; format: functional; settings: NARSA VRS10, 18 h
[18] = tested on: Staphylococcus aureus; test: Antimicrobial activity against methicillin-resistant Staphylococcus aureus clinical isolate with reduced daptomycin susceptibility incubated for 18 hrs by CLSI method; format: functional
[19] = tested on: Staphylococcus aureus; test: Bactericidal activity against exponential phase of Staphylococcus aureus ATCC 29213 assessed as reduction in bacterial count at 64 ug/ml measured at <= 30 mins by time-kill kinetics assay relative to control; format: functional
[20] = Cytotoxicity against human HEK293 cells assessed as reduction in cell growth incubated for 20 hrs by resazurin dye-based fluorometric assay
Method in brief: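 HEK293 cells, 5000 per well in DMEM + 10% FBS, exposed to compounds (top 32 μg/mL, 1:2 serial dilution ×8, ≤0.5% DMSO, duplicate) for 20 h at 37 °C, 5% CO2. Resazurin added (2.3 μg/mL final), 3 h further; fluorescence ex 560/em 590 nm. CC50 from sigmoidal dose-response fit against log concentration; tamoxifen standard.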

[21] = tested on: Staphylococcus aureus; test: Antimicrobial activity against Staphylococcus aureus ATCC 29213 incubated for 24 hrs by CLSI method; format: functional; settings: ATCC 29213, 24 h; method in brief: as §2
[22] = Haemolytic activity in sheep erythrocytes at 5 ug/ml incubated for 2 hrs under shaking condition relative to control; format: ADME, cell-based, Ovis aries, Erythrocyte; settings: read-out: Activity; method in brief: as §6
[23] = tested on: Streptococcus pneumoniae; test: Antibacterial activity against MDR Streptococcus pneumoniae ATCC 700677 incubated for 18 hrs by CLSI method; format: functional; settings: ATCC 700677, 18 h
[24] = tested on: Staphylococcus aureus; test: Antimicrobial activity against methicillin-resistant Staphylococcus aureus clinical isolate incubated for 18 hrs by CLSI method; format: functional
[25] = tested on: Escherichia coli; test: Induction of cytoplasmic membrane depolarization in Escherichia coli NCTC 10418 at 64 ug/ml incubated for 30 mins by diSC35 staining based fluorescence assay relative to control; format: functional; method in brief: as §5
[26] = tested on: Staphylococcus aureus; test: Antimicrobial activity against glycopeptide intermediate susceptible Staphylococcus aureus NRS17 incubated for 18 hrs by CLSI method; format: functional; settings: NRS17, 18 h
[27] = tested on: Staphylococcus aureus; test: Induction of plasma membrane permeabilization in Staphylococcus aureus ATCC 29213 at 32 ug/ml measured for 30 mins by propidium iodide staining based fluorescence assay relative to control; format: functional; method in brief: as §4
[28] = tested on: Klebsiella pneumoniae; test: Antibacterial activity against Klebsiella pneumoniae 700603 incubated for 18 hrs by CLSI method; format: functional; settings: Klebsiella pneumoniae, 700603, 18 h; method in brief: as §1
[29] = tested on: Enterococcus faecalis; test: Antimicrobial activity against vancomycin-resistant Enterococcus faecalis clinical isolate incubated for 18 hrs by CLSI method; format: functional

CC(C)CCOc1ccc2ccccc2c1-c1c(OCc2cn(C[C@@H](CCCCN)NC(=O)[C@@H](CCCNC(=N)N)NC(=O)CCc3ccccc3)nn2)ccc2ccccc12.Cl.Cl
MIC [1]: 4 µg/mL | MIC [2]: 2 µg/mL | MIC [3]: 32 µg/mL | MIC [4]: 1 to 2 µg/mL | MIC [5]: 4 µg/mL | MIC [6]: 32 µg/mL | MIC [7]: 16 µg/mL | Activity [8]: 25 - 40% | MIC [9]: 4 µg/mL | MIC [10]: 2 to 4 µg/mL | Activity [11]: 120 - 180% | MIC [12]: 8 µg/mL | Activity [13]: >=3 log10CFU/ml | hemolysis at 2 h, 50 ug/ml [14]: 94.2% | MIC [15]: 16 µg/mL | Activity [16]: < 1000 CFU/mL | MIC [17]: 2 µg/mL | MIC [18]: 2 to 4 µg/mL | Activity [19]: >=3 log10CFU/ml | CC50 at 20 h [20]: 27.4 µg/mL | MIC [21]: 4 µg/mL | hemolysis at 2 h, 5 ug/ml [22]: 1.1% | MIC [23]: 1 to 2 µg/mL | MIC [24]: 4 µg/mL | Activity [25]: 460 - 900% | MIC [26]: 2 µg/mL | Activity [27]: 600% | MIC [28]: 32 µg/mL | MIC [29]: 2 µg/mL
